Test results taken from ChEMBL document CHEMBL3526048, “In vitro metabolism of rivoglitazone, a novel peroxisome proliferator-activated receptor γ agonist, in rat, monkey, and human liver microsomes and freshly isolated hepatocytes” (Drug Metab Dispos, 2011).

Key:
[1] = tested on: Liver microsome; test: Drug metabolism in Sprague-Dawley rat liver microsomes assessed as formation of 2-mercapto-3-(4-((6-methoxy-1-methyl-1H-benzo[d]imidazol-2-yl)methoxy)phenyl)propanoic acid at 20 uM after 2 to 4 hrs by radio-HPLC/LC-MS/MS analysis in presence of UDPGA, UDPGA/SAM and NADPH-generating system; assay type: ADME
[2] = Drug metabolism in rat hepatocytes assessed as formation of 5-hydroxy-5-(4-((6-methoxy-1-methyl-1H-benzo[d]imidazol-2-yl)methoxy)benzyl)thiazolidine-2,4-dione at 30 uM after 3 hrs by radio-HPLC/LC-MS/MS analysis in presence of NADPH-generating system and NADPH-generating system/SAM; assay type: ADME, cell-based, Hepatocyte
[3] = molecular target: T1, Cytochrome P450 3A4 (Homo sapiens, UniProt P08684); test: Activity of human CYP3A4 expressed in microsomes isolated from baculovirus infected insect cell assessed as enzyme-mediated 5-hydroxy-5-(4-((6-methoxy-1-methyl-1H-benzo[d]imidazol-2-yl)methoxy)benzyl)thiazolidine-2,4-dione formation at 20 uM after 2 hrs by radio-HPLC/LC-MS/MS analysis in presence of NADPH-generating system and NADPH-generating system/SAM; assay type: ADME
[4] = molecular target: Cytochrome P450 2D6 (Homo sapiens, UniProt P10635); test: Activity of human CYP2D6 expressed in microsomes isolated from baculovirus infected insect cell assessed as enzyme-mediated 3-(4-((6-methoxy-1-methyl-1H-benzo[d]imidazol-2-yl)methoxy)phenyl)-2-(methylsulfonyl)propanamide formation at 20 uM after 2 hrs by radio-HPLC/LC-MS/MS analysis in presence of NADPH-generating system/SAM; assay type: ADME
[5] = molecular target: T2, UDP-glucuronosyltransferase 2B7 (Homo sapiens, UniProt P16662); test: Activity of human UGT2B7 expressed in microsomes isolated from baculovirus infected insect cell assessed as enzyme-mediated 2-mercapto-3-(4-((6-methoxy-1-methyl-1H-benzo[d]imidazol-2-yl)methoxy)phenyl)propanoic acid formation at 20 uM after 4 hrs by radio-HPLC/LC-MS/MS analysis in presence of UDPGA, UDPGA/SAM and NADPH-generating system in presence of UDPGA and UDPGA/SAM; assay type: ADME
T2 sequence (P16662 whole entry): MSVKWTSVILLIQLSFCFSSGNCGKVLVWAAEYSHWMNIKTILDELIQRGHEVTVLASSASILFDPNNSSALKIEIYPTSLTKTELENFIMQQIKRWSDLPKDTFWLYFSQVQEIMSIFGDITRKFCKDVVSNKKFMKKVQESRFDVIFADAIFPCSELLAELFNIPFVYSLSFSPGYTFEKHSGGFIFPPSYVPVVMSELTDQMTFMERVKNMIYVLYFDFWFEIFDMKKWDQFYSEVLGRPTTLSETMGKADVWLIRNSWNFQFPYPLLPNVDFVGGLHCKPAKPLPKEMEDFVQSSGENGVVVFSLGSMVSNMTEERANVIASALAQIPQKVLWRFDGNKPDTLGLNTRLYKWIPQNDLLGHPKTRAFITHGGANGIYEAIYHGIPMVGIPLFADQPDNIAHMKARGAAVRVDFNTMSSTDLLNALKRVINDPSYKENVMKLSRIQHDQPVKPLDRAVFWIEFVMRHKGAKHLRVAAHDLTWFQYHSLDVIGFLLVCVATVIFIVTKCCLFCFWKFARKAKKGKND

[6] = molecular target: T3, Cytochrome P450 2C8 (Homo sapiens, UniProt P10632); test: Activity of human CYP2C8 expressed in microsomes isolated from baculovirus infected insect cell assessed as enzyme-mediated 5-(4-((6-methoxy-1H-benzo[d]imidazol-2-yl)methoxy)benzyl)thiazolidine-2,4-dione formation at 20 uM after 2 hrs by radio-HPLC/LC-MS/MS analysis in presence of NADPH-generating system and NADPH-generating system/SAM; assay type: ADME
T3 sequence (P10632 whole entry): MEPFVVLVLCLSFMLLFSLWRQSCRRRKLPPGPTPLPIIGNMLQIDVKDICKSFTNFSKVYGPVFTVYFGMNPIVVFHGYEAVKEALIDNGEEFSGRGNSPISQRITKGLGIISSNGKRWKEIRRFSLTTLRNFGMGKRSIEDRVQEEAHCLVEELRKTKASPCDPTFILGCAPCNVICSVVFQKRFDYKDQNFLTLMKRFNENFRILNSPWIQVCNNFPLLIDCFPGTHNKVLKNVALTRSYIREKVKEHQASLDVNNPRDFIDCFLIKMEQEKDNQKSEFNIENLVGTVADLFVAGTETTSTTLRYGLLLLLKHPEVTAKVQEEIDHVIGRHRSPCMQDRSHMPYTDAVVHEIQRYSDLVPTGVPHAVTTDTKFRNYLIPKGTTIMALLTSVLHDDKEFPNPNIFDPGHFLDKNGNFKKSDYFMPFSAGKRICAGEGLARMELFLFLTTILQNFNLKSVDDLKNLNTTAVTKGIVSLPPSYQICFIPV
Procedure, shortened: (§1)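 Baculovirus/insect-cell microsomes expressing single human CYPs, 1 mg/ml protein, with 50 mM potassium phosphate (pH 7.4) or 100 mM Tris-HCl (pH 7.5). NADPH-generating system: 2 mM NADP⁺, 20 mM glucose 6-phosphate, 2 units/ml G6PDH, 10 mM MgCl₂. [¹⁴C]rivoglitazone at 20 μM, 2 h at 37°C with shaking. Control used insect-cell control supersomes. Stopped with acetonitrile; supernatant concentrated under nitrogen; metabolites analysed by radio-HPLC, LC-MS and LC-MS/MS.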

[7] = molecular target: T1, Cytochrome P450 3A4; test: (§2) Activity of human CYP3A4 expressed in microsomes isolated from baculovirus infected insect cell assessed as enzyme-mediated (2S,3S,4S,5R,6R)-6-((1-carboxy-2-(4-((6-methoxy-1-methyl-1H-benzo[d]imidazol-2-yl)methoxy)phenyl)ethylthio)carbonylamino)-3,4,5-trihydroxytetrahydro-2H-pyran-2-carboxylic acid formation at 20 uM after 2 hrs by radio-HPLC/LC-MS/MS analysis in presence of NADPH-generating system/SAM; assay type: ADME
[8] = molecular target: T4, UDP-glucuronosyltransferase 1A3 (Homo sapiens, UniProt P35503); test: as §2, with “human UGT1A3” for “human CYP3A4”, “after 4” for “after 2”; assay type: ADME
T4 sequence (P35503 whole entry): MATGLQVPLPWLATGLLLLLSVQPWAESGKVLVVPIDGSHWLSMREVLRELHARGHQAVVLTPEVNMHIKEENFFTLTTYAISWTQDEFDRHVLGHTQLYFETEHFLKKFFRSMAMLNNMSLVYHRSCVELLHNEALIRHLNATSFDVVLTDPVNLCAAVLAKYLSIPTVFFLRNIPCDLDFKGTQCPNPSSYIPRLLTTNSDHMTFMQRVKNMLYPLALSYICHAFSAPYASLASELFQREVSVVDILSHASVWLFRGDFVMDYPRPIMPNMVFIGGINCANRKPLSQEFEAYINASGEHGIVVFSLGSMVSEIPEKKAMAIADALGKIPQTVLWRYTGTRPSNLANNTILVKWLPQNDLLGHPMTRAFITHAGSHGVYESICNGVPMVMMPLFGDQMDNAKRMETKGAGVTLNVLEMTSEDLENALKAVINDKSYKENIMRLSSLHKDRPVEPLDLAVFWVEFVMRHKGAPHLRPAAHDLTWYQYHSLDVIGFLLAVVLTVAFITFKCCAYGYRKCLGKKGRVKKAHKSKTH

[9] = molecular target: Cytochrome P450 2C19 (Homo sapiens, UniProt P33261); test: Activity of human CYP2C19 expressed in microsomes isolated from baculovirus infected insect cell assessed as enzyme-mediated 2-hydroxy-3-(4-((6-methoxy-1-methyl-1H-benzo[d]imidazol-2-yl)methoxy)phenyl)propanamide formation at 20 uM after 2 hrs by radio-HPLC/LC-MS/MS analysis in presence of NADPH-generating system and NADPH-generating system/SAM; assay type: ADME; procedure, shortened: as §1
Cytochrome P450 2C19, sequence (P33261 whole entry): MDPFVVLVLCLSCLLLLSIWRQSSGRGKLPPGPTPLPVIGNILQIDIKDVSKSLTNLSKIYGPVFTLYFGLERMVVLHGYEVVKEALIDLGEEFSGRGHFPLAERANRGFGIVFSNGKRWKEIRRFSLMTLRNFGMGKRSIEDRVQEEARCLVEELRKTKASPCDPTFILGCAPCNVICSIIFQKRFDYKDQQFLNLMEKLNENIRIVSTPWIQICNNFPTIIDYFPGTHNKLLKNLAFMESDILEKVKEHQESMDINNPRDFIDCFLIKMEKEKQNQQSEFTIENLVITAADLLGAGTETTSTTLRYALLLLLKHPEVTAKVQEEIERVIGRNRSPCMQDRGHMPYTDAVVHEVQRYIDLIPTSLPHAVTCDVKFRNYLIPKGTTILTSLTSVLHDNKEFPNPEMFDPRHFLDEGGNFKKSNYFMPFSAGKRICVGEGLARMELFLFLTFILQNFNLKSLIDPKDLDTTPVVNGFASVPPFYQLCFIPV

T1 sequence (P08684 whole entry): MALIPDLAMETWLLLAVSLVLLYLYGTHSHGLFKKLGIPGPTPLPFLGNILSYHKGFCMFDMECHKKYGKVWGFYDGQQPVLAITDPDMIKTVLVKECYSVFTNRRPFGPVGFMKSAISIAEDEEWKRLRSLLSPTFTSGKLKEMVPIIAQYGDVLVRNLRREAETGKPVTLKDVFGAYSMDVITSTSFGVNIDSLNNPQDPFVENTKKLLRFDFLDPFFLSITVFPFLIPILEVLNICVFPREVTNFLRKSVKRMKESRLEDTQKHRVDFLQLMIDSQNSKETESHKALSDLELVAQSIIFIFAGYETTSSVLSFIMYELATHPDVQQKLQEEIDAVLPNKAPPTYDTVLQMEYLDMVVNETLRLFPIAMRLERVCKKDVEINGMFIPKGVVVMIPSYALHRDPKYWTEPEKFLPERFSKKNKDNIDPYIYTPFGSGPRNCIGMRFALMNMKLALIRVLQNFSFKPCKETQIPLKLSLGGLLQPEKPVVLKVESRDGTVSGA
Cytochrome P450 2D6, sequence (P10635 whole entry): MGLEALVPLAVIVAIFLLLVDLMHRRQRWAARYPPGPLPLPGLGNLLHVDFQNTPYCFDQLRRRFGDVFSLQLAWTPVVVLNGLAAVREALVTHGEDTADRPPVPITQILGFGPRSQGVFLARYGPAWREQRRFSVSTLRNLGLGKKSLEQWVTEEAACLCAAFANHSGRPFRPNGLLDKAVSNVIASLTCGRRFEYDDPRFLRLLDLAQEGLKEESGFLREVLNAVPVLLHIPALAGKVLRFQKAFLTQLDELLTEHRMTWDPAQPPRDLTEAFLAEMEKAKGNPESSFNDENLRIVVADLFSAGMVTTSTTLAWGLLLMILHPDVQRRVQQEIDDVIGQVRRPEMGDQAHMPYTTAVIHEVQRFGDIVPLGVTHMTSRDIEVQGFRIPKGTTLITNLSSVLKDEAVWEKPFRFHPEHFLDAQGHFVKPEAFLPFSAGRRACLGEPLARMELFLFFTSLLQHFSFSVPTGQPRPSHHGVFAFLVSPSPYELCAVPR

Structure (SMILES): COc1ccc2nc(COc3ccc(C[14CH]4SC(=O)NC4=O)cc3)n(C)c2c1.Cl (racemic)
- Drug metabolism [1]: metabolite_detected
- Drug metabolism [2]: metabolite_detected
- Drug metabolism [3]: metabolite_detected
- Drug metabolism [4]: metabolite_not_detected
- Drug metabolism [5]: metabolite_detected
- Drug metabolism [6]: metabolite_detected
- Drug metabolism [7]: metabolite_not_detected
- Drug metabolism [8]: metabolite_detected
- Drug metabolism [9]: metabolite_detected
